Paper PMC7613793 (Cell metabolism, 2022)
“Also recorded” adds a separate entry of the source.

What was measured:
primary tanycytes = assay type: in vitro ADME, rat; conditions: 37 °C
Method in brief: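 Rat tanycytes from median eminences of P10 pups, seeded on coated permeable supports (90 000 cells/cm2) 17 days after isolation: 4 days in 10% donor bovine serum, then 3 days serum-free with insulin and putrescine. On day 7, 15 min preincubation at 37 °C ± 1000 nM exendin9-39. Apical 0.7 nM 125I-liraglutide (1 μCi/ml) ± unlabeled liraglutide 10–10 000 nM, 60 min, 37 °C, shaking. Uptake read from cut supports; release in fresh buffer up to 1 h.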

[1] = system: tuberal region of the hypothalamus; assay type: in vivo, mouse; conditions: mice, intravenous (jugular vein), 90 nmol/Kg, 15 and 60 seconds after injection; Fig. 1a
[2] = system: tanycytes and neuron-like cells of the ME and vmARH; assay: pCREB immunohistochemistry in ME/ARH after intravenous liraglutide; assay type: in vivo, mouse; conditions: mice, 90 nmol/Kg, at 1 min, n = 4 animals per group, Fig. 1f-h
Method in brief: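 Male mice, 8-10 weeks, fitted with a jugular vein catheter under ketamine-xylazine. Saline or liraglutide given i.v. at 90 nmol/Kg, then transcardial perfusion with saline and 0.1M PBS-4% PFA (pH 7.4). 30 μm free-floating sections double-stained with chicken anti-vimentin and rabbit anti-phospho-CREB. pCREB-positive tanycytes and neuron-like cells counted in ME, vmARH, dmARH and total ARH, 3–4 sections per animal. Unpaired t-test.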

rat primary tanycytes = assay: pCREB induction in primary tanycytes; assay type: cell-based; conditions: Supplementary Fig. 2a
hypothalamic neurons = assay type: in vivo, mouse
[3] = assay type: in vivo, mouse
[4] = system: dipeptidyl peptidase 4 (DPP-4); conditions: cited from earlier work

## ^125I-liraglutide: radioactively labeled liraglutide
Primary tanycytes; 125I-liraglutide 0.7 nM, with or without unlabeled liraglutide 10 μM, transwell, uptake buffer pH 7.4, 60 min, n = 3, 3, 8, 8 wells from 2 independent experiments, Fig. 1c
  Liraglutide accumulation in tanycytes relative to endothelial cells: approximately 4 times
Primary tanycytes; pulse-chase experiment in vitro, Fig. 1e
  Time to saturation of uptake by tanycytes: ≤ 15 min

## CCCCCCCCCCCCCCCC(=O)N[C@@H](CCC(=O)NCCCC[C@H](NC(=O)[C@H](C)NC(=O)[C@H](C)NC(=O)[C@H](CCC(N)=O)NC(=O)CNC(=O)[C@H](CCC(=O)O)NC(=O)[C@H](CC(C)C)NC(=O)[C@H](Cc1ccc(O)cc1)NC(=O)[C@H](CO)NC(=O)[C@H](CO)NC(=O)[C@@H](NC(=O)[C@H](CC(=O)O)NC(=O)[C@H](CO)NC(=O)[C@@H](NC(=O)[C@H](Cc1ccccc1)NC(=O)[C@@H](NC(=O)CNC(=O)[C@H](CCC(=O)O)NC(=O)[C@H](C)NC(=O)[C@@H](N)Cc1cnc[nH]1)[C@@H](C)O)[C@@H](C)O)C(C)C)C(=O)N[C@@H](CCC(=O)O)C(=O)N[C@@H](Cc1ccccc1)C(=O)N[C@H](C(=O)N[C@@H](C)C(=O)N[C@@H](Cc1c[nH]c2ccccc12)C(=O)N[C@@H](CC(C)C)C(=O)N[C@H](C(=O)N[C@@H](CCCNC(=N)N)C(=O)NCC(=O)N[C@@H](CCCNC(=N)N)C(=O)NCC(=O)O)C(C)C)[C@@H](C)CC)C(=O)O [liraglutide]
[1]
  Route of brain entry of fluorescently labeled liraglutide: did not cross the microvascular endothelial cells of the BBB; also recorded: extravasated through the fenestrated vessels of the ME
[2]
  pCREB in tanycytes and neuron-like cells of the ME and vmARH vs saline: markedly induced pCREB
Rat primary tanycytes; liraglutide treatment
  pCREB in rat primary tanycytes: induced
Hypothalamic neurons; anesthetized control mice, ten minutes after intravenous injection, 90 nmol/Kg
  c-Fos activation of neurons in AHN, PVH and LHA, control mice: activated
Hypothalamic neurons; control mice, one hour after intraperitoneal injection
  c-Fos expression in DMH and ZI, control mice: did not significantly upregulate c-Fos expression
Hypothalamic neurons; iBot littermates, one hour after intraperitoneal injection, Fig. 2d-f
  c-Fos expression, iBot mice: unaffected
Hypothalamic neurons; mouse, in vivo, iv
  c-Fos expression in hypothalamic neurons, iBot mice: failed to significantly induce c-Fos expression
Hypothalamic neurons; unanesthetized control mice, one hour after intraperitoneal injection, Fig. 2
  c-Fos activation of neurons in PVH and LHA (not AHN), control mice: remain activated
[3]; control mice, 0.1 mg/kg for 3 consecutive days, vs saline
  Energy expenditure: markedly reduced
[3]; control mice, 0.1 mg/kg for 3 consecutive days, vs saline, Fig. 3b
  Food intake: markedly reduced
[3]; control mice, 0.1 mg/kg for 3 consecutive days, Fig. 3e
  Fatty acid oxidation: increased fatty acid oxidation
[3]; control mice, 0.1 mg/kg for 3 consecutive days, NMR body composition, Fig. 3d
  Fat mass: fat mass reduction
[3]; mouse, in vivo, 0.1 mg/kg
  Anti-obesity effects in iBot mice: abrogated
[4]; ref Kim and Egan, 2008
  Cleavage by DPP-4 and half-life compared to endogenous GLP1: reduces its cleavage by DPP-4 and prolongs its half-life

## exendin 9-39
Rat primary tanycytes; co-treatment with liraglutide
  Effect on liraglutide-induced pCREB in rat primary tanycytes: blunted

## Glucagon-like peptide 1 (GLP1; 7–36 amide)
[4]; in vivo, ref not given
  Degradation by DPP-4 in vivo: rapid degradation

## liraglutide^564: fluorescently labeled liraglutide provided by Novo Nordisk
[1]
  Route of brain entry of fluorescently labeled liraglutide: does not extravasate from BBB vessels
